# Assay results as given in the RNAGym collection of RNA variant scans (doi:10.1126/science.aae0568).
# Variants at the floor of the assay were thinned out.
# B1: tRNA (parent)
# chain: GUUCCGUUGGCGUAAUGGUAACGCGUCUCCCUCCUAAGGAGAAGACUGCGGGUUCGAGUCCCGUACGGAACG
# Variants of: B1
# Experiment: yeast fitness relative to wild type (ratio to wild type); higher = fitter; tRNA-Arg(CCU), competitive growth, 37 C, YPD
# Outline: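 Variants of the tRNA-Arg(CCU) gene, chemically synthesised with a 3% per-site mutation rate at 69 sites, were placed at the native genomic locus in Saccharomyces cerevisiae. The pooled strains were competed in YPD at 37°C for 24 hours in six parallel replicates. Gene amplicons from the start population and from each end population were read by 100-nucleotide paired-end sequencing. Darwinian fitness relative to wild type came from changes in genotype frequencies; genotypes needed ≥ 100 starting reads, and estimates < 0.5 were set to 0.5.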
row,Variant,yeast fitness
1,GUUCCGUUGGCGUAAUGGUAACGCGUCUCACUCCUAAGGAGAAGACUGCGGGUUCGAGUCACGUGGGGAGCG [C30A C61A A65G C66G A70G],≤ 0.5
2,GUUCCGUUGGCGUAAUGGUAACGCGUCUCACUCCUAAGGAGAAGACUGCGGGUUCGACUCCCGUACGGAACG [C30A G58C],1
3,GUUCCGUUGGCGUAAUGGUAACGCGUCUCACUCCUAAGGAGAAGACUGCGGCUUCGAGUCCCGUACGGCACG [C30A G52C A69C],≤ 0.5
4,GUUCCGUUGGCGUAAUGGUAACGCGUCUCACUCCUAAGGAGAAGACUGCAGGUUCAAGUCCCGUACGGAACG [C30A G50A G56A],0.742
5,GUUCCGUUGGCGUAAUGGUAACGCGUCUCACUCCUAAGGAGAAGACUGCGGGUUCGAGUCUAGUACGGAGCG [C30A C61U C62A A70G],≤ 0.5
6,GUUCCGUUGGCGUAAUGGUAACGCGUCUCACUCCUAAGGAGAAGACUGCGGGUUCGAGUCCCAUACGGAACG [C30A G63A],0.83
7,GUUCCGUUGGCGUAAUGGUAACGCGUCUCACUCCUAAGGAGAAGACUGCGGGAUCGAGUCCCGUAUGGAACG [C30A U53A C66U],≤ 0.5
8,GUUCCGUUGGCGUAAUGGUAACGCGUCUCACUCCUAAGGAGAAGACUGCGAGUUCGAGUCCCGUACUGAACG [C30A G51A G67U],≤ 0.5
9,GUUCCGUUGGCGUAAUGGUAACGCGUCUCACUCCUAAGGAGAACACUGCGGGUUCGAGUCCCGUACGGAACG [C30A G44C],0.795
10,GUUCCGUUGGCGUAAUGGUAACGCGUCUCACACCGAAGGAGAAGACUGCGGGUUCGAGUCCCGUACAGAACG [C30A U32A U35G G67A],≤ 0.5
11,GUUCCGUUGGCGUAAUGGUAACGCGUCUCACUCCUAAGGACAAGACUGCGGGUUCGAGUCCCGUACGGCACG [C30A G41C A69C],0.598
12,GUUCCGUUGGCGUAAUGGUAACGCGUCUCACUCCUAAGGAGAAGACUGCGGGUUCGACUCCCAUACGGAACG [C30A G58C G63A],≤ 0.5
13,GUUCCGUUGGCGUAAUGGUAACGCGUCUCACACCUAAGGAGAAGACUGCGGGUUCGCGUCCCGUACGGAACG [C30A U32A A57C],≤ 0.5
14,GUUCCGUUGGCGUAAUGGUAACGCGUCUCGCUCCUGAGGAGAAGACUGCGGGUUCGUGUCCCGUUCGGAACG [C30G A36G A57U A65U],0.555
15,GUUCCGUUGGCGUAAUGGUAACGCGUCUCACUCCUAAGGAGAAGACUGUGGGUUCGAGUCCCGUACGGUACG [C30A C49U A69U],0.682
16,GUUCCGUUGGCGUAAUGGUAACGCGUCUCACUCCUAAGGAGAAGACUGCGGGUUGGCGUCCGGUACGCAACG [C30A C55G A57C C62G G68C],0.513
17,GUUCCGUUGGCGUAAUGGUAACGCGUCUCACUCCUAAGGAGAAGACUGCGGGUUCGAGUCCAGUACGGAACG [C30A C62A],0.589
18,GUUCCGUUGGCGUAAUGGUAACGCGUCUCACUCCUAAGGAGAAGACUGCGGGUUCGAGUCCCGUACGACACG [C30A G68A A69C],0.629
19,GUUCCGUUGGCGUAAUGGUAACGCGUCUCACUCCAAAGGAGAAGACUGCGGGUUCGAGUCCCGUACGGAACG [C30A U35A],0.569

row,Variant,yeast fitness
1,GUUCCGUUGGCGUAAUGGUAACGCGUCUCACUCCUAAGGAGAAGACUGCGGGUUCGAGUCCCGCACGGAACG [C30A U64C],0.885
2,GUUCCGUUGGCGUAAUGGUAACGCGUCUCACUCCUAAAGAGAAAACUGCGGGUUCGAGUCCCGUACGGAACG [C30A G38A G44A],≤ 0.5
3,GUUCCGUUGGCGUAAUGGUAACGCGUCUCACUCCUAAAGAGUAGACUGCGGGUUCGAGUCCCGUACGGAACG [C30A G38A A42U],≤ 0.5
4,GUUCCGUUGGCGUAAUGGUAACGCGUCUCGCUCCUUAGGAGAAGACUGGGGGCUCGACUCCCGUACAGAUCG [C30G A36U C49G U53C G58C G67A A70U],≤ 0.5
5,GUUCCGUUGGCGUAAUGGUAACGCGUCUCACUCCUAAGGAGAAGACUGCGGGUACGAGUCCCGUACGGCACG [C30A U54A A69C],0.539
6,GUUCCGUUGGCGUAAUGGUAACGCGUCUCACUCCUAAGAAGAAGACAGCGGGUUCGAGUCCCCUACGGAACG [C30A G39A U47A G63C],0.528
7,GUUCCGUUGGCGUAAUGGUAACGCGUCUCACUCCUAAGGAGAAGACUGCGGGUUCGAGUCCCGUACAGAACG [C30A G67A],0.822
8,GUUCCGUUGGCGUAAUGGUAACGCGUCUCACUCCUAAAGAGAAGACUGCGGGUUCGAGUCCCGUACGGAACG [C30A G38A],0.783
9,GUUCCGUUGGCGUAAUGGUAACGCGUCUCACUCCUAAGGAGAAGACUGCAGGUUCGAGUCCCGUACGGAACG [C30A G50A],0.677
10,GUUCCGUUGGCGUAAUGGUAACGCGUCUCACUCCUAAGGAGAAGACUGCGGAUUCGUGUCCCGUACGGAACG [C30A G52A A57U],≤ 0.5
11,GUUCCGUUGGCGUAAUGGUAACGCGUCUCACUCCUAAGGAGAAGACUGCGGGUUCUAGUCCCGUGUGGAACG [C30A G56U A65G C66U],≤ 0.5
12,GUUCCGUUGGCGUAAUGGUAACGCGUCUCACUCCUAAGGAGAAGACUGCGGGUUCGAGUCCCGUACGAAACG [C30A G68A],0.862
13,GUUCCGUUGGCGUAAUGGUAACGCGUCUCACUCCUAAGGAGAAGACUGCGGGUUCGAGUCCCGUACGCAACG [C30A G68C],0.823
14,GUUCCGUUGGCGUAAUGGUAACGCGUCUCACUCCUAAGGAGAAGACUGCGGGUUGGAGUCCCGUACGGAACG [C30A C55G],0.596
15,GUUCCGUUGGCGUAAUGGUAACGCGUCUCACUCCUAAGGAGAAGACUGCGGGUUUGAGUCCCGUACGGAACG [C30A C55U],0.686
16,GUUCCGUUGGCGUAAUGGUAACGCGUCUCACUCCUAAGGAGAAGACUGCCGGUUCGAGUCCCGUACGGUACG [C30A G50C A69U],≤ 0.5
17,GUUCCGUUGGCGUAAUGGUAACGCGUCUCACUCCUAAGCAGAAGACUGCGGGUUCGAGUCCCGUACGGAACG [C30A G39C],0.656
18,GUUCCGUUGGCGUAAUGGUAACGCGUCUCACUCCUAAGGAGAAGAUUGCGGCUUCGAGUCCCGUACGGAACG [C30A C46U G52C],0.568
